This is an account of results in ChEMBL document CHEMBL3085660, “Synthesis and evaluation of new coumarin-pyridine hybrids with promising anti-osteoporotic activities” (Eur J Med Chem, 2013).

Calls of active or inactive are those of the source. The rule behind the calls is not given here.

The nature of test [1]: Increase in mineralization in mouse Calvarial cells assessed as mineralized nodule formation at 1 pM after 21 days using alizarin red-S staining by spectrophotometry relative to untreated-control. It counts as functional, Calvarial cell.
For test [2], the system named is Calvarial cell. The experiment in a line: Induction of osteoblast differentiation in mouse Calvarial cells assessed as increase in alkaline phosphatase activity at 1 to 100 pM after 48 hrs by spectrophotometry relative to control. In kind it is functional, cell-based. The essentials:
(§1)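 Neonatal mouse calvarial osteoblasts trypsinized at 70–80% confluence, 2 × 10³ cells/well, treated 48 h in differentiation medium (α-MEM, 10% FCS, 10 mM β-glycerophosphate, ascorbic acid), 1 pM to 1 µM. Cells PBS-washed, freeze-thawed (−80 °C then 37 °C, 30 min each). ALP measured with p-nitrophenylphosphate at 405 nm. Mean ± S.D. of three independent experiments versus untreated control.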

Test [3] is described as follows: Increase in mineralization in mouse Calvarial cells assessed as mineralized nodule formation at 10 nM after 21 days using alizarin red-S staining by spectrophotometry relative to untreated-control. It counts as functional, Calvarial cell.
In test [4] the test system is Calvarial cell. Kind of test: Induction of osteoblast differentiation in mouse Calvarial cells assessed as increase in alkaline phosphatase activity at 10 nM after 48 hrs by spectrophotometry relative to control. It counts as functional, cell-based. The method in brief: as §1
Test [5] can be described thus: Increase in osteoblastogenesis in mouse Calvarial cells assessed as increase in Runx-2 gene expression at 10 nM by quantitative RT-PCR method relative to untreated-control. It counts as functional, Calvarial cell. The method in brief: (§2)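 Transcripts of Runx-2, BMP-2 and COL-1 in primary mouse calvarial osteoblasts after compound treatment measured by qPCR, with GAPDH as internal control. Results expressed as fold change over untreated cells.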

A short description of test [6]: Increase in osteoblastogenesis in mouse Calvarial cells assessed as increase in BMP-2 gene expression at 10 nM by quantitative RT-PCR method relative to untreated-control. In kind it is functional, Calvarial cell. The method in brief:
as §2

The nature of test [7]: Increase in mineralization in mouse Calvarial cells assessed as mineralized nodule formation at 100 pM after 21 days using alizarin red-S staining by spectrophotometry relative to untreated-control. It counts as functional, Calvarial cell.
Test [8] deals with Calvarial cell. Kind of test: Induction of osteoblast differentiation in mouse Calvarial cells assessed as increase in alkaline phosphatase activity at 100 pM to 1 uM after 48 hrs by spectrophotometry relative to control. In kind it is functional, cell-based. The method in brief: as §1
Test [9] can be described thus: Increase in osteoblastogenesis in mouse Calvarial cells assessed as increase in BMP-2 gene expression at 100 pM by quantitative RT-PCR method relative to untreated-control. In kind it is functional, Calvarial cell. The method in brief: as §2
Test [10] in a line: Increase in osteoblastogenesis in mouse Calvarial cells assessed as increase in COL1 gene expression at 100 pM by quantitative RT-PCR method relative to untreated-control. In kind it is functional, Calvarial cell. The method in brief:
as §2

Test [11] in a line: Increase in osteoblastogenesis in mouse Calvarial cells assessed as increase in Runx-2 gene expression at 100 pM by quantitative RT-PCR method relative to untreated-control. It counts as functional, Calvarial cell. The essentials:
as §2

Test [12] is described as follows: Increase in mineralization in mouse Calvarial cells assessed as mineralized nodule formation at 1 uM after 21 days using alizarin red-S staining by spectrophotometry relative to untreated-control. In kind it is functional, Calvarial cell.
Test [13] in a line: Increase in osteoblastogenesis in mouse Calvarial cells assessed as increase in BMP-2 gene expression at 1 uM by quantitative RT-PCR method relative to untreated-control. It counts as functional, Calvarial cell. The method in brief:
as §2

Test [14] has as its system Calvarial cell. Kind of test: Induction of osteoblast differentiation in mouse Calvarial cells assessed as increase in alkaline phosphatase activity at 10 nM to 1 uM after 48 hrs by spectrophotometry relative to control. In kind it is functional, cell-based. The essentials:
as §1

In the case of `CCOC(=O)c1c(C)nc2c(c1-c1cc(C(C)CC)c3oc(=O)c(C(=O)OCC)cc3c1)C(=O)CC(C)(C)C2` (centres undefined), the “fold change (FC)” value in [1] is 2. In addition, the outcome with Calvarial cell [2] was Active.
As to `CCOC(=O)c1c(C)nc2c(c1-c1cc(C(C)CC)c3oc(=O)c(C(=O)OC)cc3c1)C(=O)CCC2` (centres undefined), the results for the “fold change (FC)” value in test [3], in [5] and in test [6] were 3, 5.2 and 4.8, respectively. Also, the result in the test on Calvarial cell [4] was Active.
For `CCOC(=O)c1cc2cc(-c3c(C(=O)OC)c(C)nc4c3C(=O)CCC4)cc(C(C)CC)c2oc1=O` (centres undefined), the “fold change (FC)” value was 3.5 in [7], 2.4 in [9], 3.1 in [10] and 5 in test [11]. For the same compound, in the test with Calvarial cell [8], the outcome was Active.
In the case of `CCOC(=O)c1c(C)nc(C)c(C(=O)OCC)c1-c1cc(C)c2oc(=O)c(C(=O)OC)cc2c1`, the “fold change (FC)” value in [12] is given as 2; in [13], 2.5. Besides, the result with Calvarial cell [14] was Active.
